Results published in ChEMBL document CHEMBL4043222, “Pyrrolizines: Design, synthesis, anticancer evaluation and investigation of the potential mechanism of action” (Bioorg Med Chem, 2017).
Values belong to the compound of their own block, whether it stands above or below them. Activity calls are given as the source filed them. The rule behind the calls is not given here.

Key:
[1] = system: MCF7; experiment: Growth inhibition of human MCF7 cells by MTT assay; assay type: functional, cell-based
Method in brief: (§1)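 MTT viability. Cells seeded for 24 h, then exposed to compound for 48 h in DMEM/F-12 or DMEM with 5% FBS. Vehicle controls received matching DMSO. MTT added at 0.5 mg/mL for 3 h at 37 °C. Formazan dissolved in DMSO and absorbance read at 570 nm.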

[2] = system: A549; experiment: Growth inhibition of human A549 cells by MTT assay; assay type: functional, cell-based; method in brief: as §1
[3] = system: Hep 3B2; experiment: Growth inhibition of human Hep3B cells by MTT assay; assay type: functional, cell-based; method in brief: as §1
[4] = target: T1, Prostaglandin G/H synthase 1 (Ovis aries, UniProt P05979); experiment: Inhibition of ovine COX1 assessed as reduction in PGH2 formation by measuring PGF2alpha by colorimetric assay
T1 sequence (P05979 whole entry): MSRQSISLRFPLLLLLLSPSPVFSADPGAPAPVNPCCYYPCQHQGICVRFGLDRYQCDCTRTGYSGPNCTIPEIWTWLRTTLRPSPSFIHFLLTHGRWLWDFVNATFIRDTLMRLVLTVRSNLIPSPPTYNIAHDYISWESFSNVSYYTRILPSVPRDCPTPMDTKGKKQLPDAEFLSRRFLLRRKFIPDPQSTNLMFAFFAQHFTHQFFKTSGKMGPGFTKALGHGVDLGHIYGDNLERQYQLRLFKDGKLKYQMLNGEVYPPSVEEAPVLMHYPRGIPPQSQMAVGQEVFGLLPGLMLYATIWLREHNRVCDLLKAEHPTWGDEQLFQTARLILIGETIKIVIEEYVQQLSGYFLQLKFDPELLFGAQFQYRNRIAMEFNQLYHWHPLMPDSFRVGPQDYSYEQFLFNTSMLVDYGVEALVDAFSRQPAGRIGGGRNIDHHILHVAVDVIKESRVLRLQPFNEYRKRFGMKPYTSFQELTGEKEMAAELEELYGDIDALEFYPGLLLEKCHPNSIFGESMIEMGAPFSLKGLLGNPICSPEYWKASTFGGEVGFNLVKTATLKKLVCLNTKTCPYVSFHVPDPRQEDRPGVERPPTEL
Method in brief: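 Colorimetric COX inhibitor screening kit run per the manufacturer, using ovine COX-1. IC50 calculated from three determinations.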

[5] = target: Serine/threonine-protein kinase Sgk1 (Homo sapiens) (UniProt O00141); experiment: Inhibition of SGK1 (unknown origin) at 10 uM using [33P]-ATP after 20 to 40 mins by scintillation counting method
[6] = system: MCF7; experiment: Induction of apoptosis in human MCF7 cells assessed as early apoptotic cells level at 1 uM incubated for 24 hrs by Annexin V PI/FITC staining based flow cytometry (reference value: 17.4%); assay type: functional
[7] = target: Epidermal growth factor receptor (Homo sapiens) (UniProt P00533); experiment: Inhibition of EGFR (unknown origin) at 10 uM using [33P]-ATP after 20 to 40 mins by scintillation counting method
[8] = system: MCF7; experiment: Induction of apoptosis in human MCF7 cells assessed as early apoptotic cells level at 10 uM incubated for 24 hrs by Annexin V PI/FITC staining based flow cytometry (reference value: 17.4%); assay type: functional
[9] = system: MCF7; experiment: Induction of apoptosis in human MCF7 cells assessed as viable cells level at 10 uM incubated for 24 hrs by Annexin V PI/FITC staining based flow cytometry (reference value: 72.3%); assay type: functional
[10] = system: MCF7; experiment: Induction of apoptosis in human MCF7 cells assessed as late apoptotic cells level at 5 uM incubated for 24 hrs by Annexin V PI/FITC staining based flow cytometry (reference value: 9%); assay type: functional
[11] = target: cGMP-dependent protein kinase 1 (Homo sapiens) (UniProt Q13976); experiment: Inhibition of PRKG1 (unknown origin) at 10 uM using [33P]-ATP after 20 to 40 mins by scintillation counting method
[12] = system: MCF7; experiment: Induction of apoptosis in human MCF7 cells assessed as late necrosis cells level at 1 uM incubated for 24 hrs by Annexin V PI/FITC staining based flow cytometry (reference value: […]); assay type: functional
[13] = target: Ribosomal protein S6 kinase alpha-5 (Homo sapiens) (UniProt O75582); experiment: Inhibition of MSK1 (unknown origin) at 10 uM using [33P]-ATP after 20 to 40 mins by scintillation counting method
[14] = target: Mitogen-activated protein kinase kinase kinase 5 (Homo sapiens) (UniProt Q99683); experiment: Inhibition of ASK1 (unknown origin) at 10 uM using [33P]-ATP after 20 to 40 mins by scintillation counting method
[15] = target: Ephrin type-A receptor 1 (Homo sapiens) (UniProt P21709); experiment: Inhibition of EPHA1 (unknown origin) at 10 uM using [33P]-ATP after 20 to 40 mins by scintillation counting method
[16] = system: A549; experiment: Induction of apoptosis in human A549 cells assessed as caspe-3/7 activation at 5 to 20 uM incubated for 24 hrs by Caspase-Glo 3/7 luminescence assay; assay type: functional, cell-based
Method in brief: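 A549 cells plated at 1 x 10^4 per well and allowed 24 h to settle. Medium removed, then compounds added for 24 h at 5, 10 and 20 μM. Vehicle controls received equivalent DMSO. Caspase-3/7 activity read by Caspase-Glo 3/7 luminescence (RLU). Mean ± S.D. (n = 5), experiment done 3 times. Compared with vehicle by one-way ANOVA with Dunnett's test.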

[17] = system: MCF7; experiment: Induction of apoptosis in human MCF7 cells assessed as late apoptotic cells level at 10 uM incubated for 24 hrs by Annexin V PI/FITC staining based flow cytometry (reference value: 9%); assay type: functional
[18] = system: MCF7; experiment: Induction of apoptosis in human MCF7 cells assessed as viable cells level at 5 uM incubated for 24 hrs by Annexin V PI/FITC staining based flow cytometry (reference value: 72.3%); assay type: functional
[19] = system: MCF7; experiment: Induction of cell cycle arrest in human MCF7 cells assessed as increase in accumulation at S phase at 5 and 10 uM by propidium iodide staining based flow cytometry relative to untreated control; assay type: functional
Method in brief: (§2)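 MCF-7 seeded at 1×10^5 cells/well and attached overnight, then given 0, 1, 5 or 10 µM for 24 h. Cells pooled, fixed overnight in 70% ice-cold ethanol, treated with RNase A and stained with PI. Flow cytometry on 20000 events with doublets gated out. Mean ± S.D. (n = 3). Compared with DMSO vehicle by one-way ANOVA with Dunnett's test.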

[20] = system: MCF7; experiment: Induction of apoptosis in human MCF7 cells assessed as late necrosis cells level at 10 uM incubated for 24 hrs by Annexin V PI/FITC staining based flow cytometry (reference value: […]); assay type: functional
[21] = target: Serine/threonine-protein kinase Nek1 (Homo sapiens) (UniProt Q96PY6); experiment: Inhibition of NEK1 (unknown origin) at 10 uM using [33P]-ATP after 20 to 40 mins by scintillation counting method
[22] = system: MCF7; experiment: Induction of apoptosis in human MCF7 cells assessed as viable cells level at 1 uM incubated for 24 hrs by Annexin V PI/FITC staining based flow cytometry (reference value: 72.3%); assay type: functional
[23] = system: MCF7; experiment: Induction of apoptosis in human MCF7 cells assessed as late apoptotic cells level at 1 uM incubated for 24 hrs by Annexin V PI/FITC staining based flow cytometry (reference value: 9%); assay type: functional
[24] = target: Rhodopsin kinase GRK1 (Homo sapiens) (UniProt Q15835); experiment: Inhibition of GRK1 (unknown origin) at 10 uM using [33P]-ATP after 20 to 40 mins by scintillation counting method
[25] = target: AMP-activated protein kinase (AMPK) alpha-1/beta-1/gamma-1 (Homo sapiens) (UniProt P54619+Q9Y478+Q13131); experiment: Inhibition of AMPK alpha1/beta1/gamma1 (unknown origin) at 10 uM using [33P]-ATP after 20 to 40 mins by scintillation counting method; assay type: protein-complex assay
[26] = system: MCF7; experiment: Induction of apoptosis in human MCF7 cells assessed as late necrosis cells level at 5 uM incubated for 24 hrs by Annexin V PI/FITC staining based flow cytometry (reference value: […]); assay type: functional
[27] = target: Vascular endothelial growth factor receptor 1 (Homo sapiens) (UniProt P17948); experiment: Inhibition of FLT1 (unknown origin) at 10 uM using [33P]-ATP after 20 to 40 mins by scintillation counting method
[28] = system: MCF7; experiment: Induction of apoptosis in human MCF7 cells assessed as early apoptotic cells level at 5 uM incubated for 24 hrs by Annexin V PI/FITC staining based flow cytometry (reference value: 17.4%); assay type: functional
[29] = system: MCF7; experiment: Induction of cell cycle arrest in human MCF7 cells assessed as increase in accumulation at G2/M phase at 10 uM by propidium iodide staining based flow cytometry relative to untreated control; assay type: functional; method in brief: as §2
[30] = target: Tyrosine-protein kinase Blk (Homo sapiens) (UniProt P51451); experiment: Inhibition of BLK (unknown origin) at 10 uM using [33P]-ATP after 20 to 40 mins by scintillation counting method
[31] = target: Glycogen synthase kinase-3 alpha (Homo sapiens) (UniProt P49840); experiment: Inhibition of GSK3alpha (unknown origin) at 10 uM using [33P]-ATP after 20 to 40 mins by scintillation counting method
[32] = target: 3-phosphoinositide-dependent protein kinase 1 (Homo sapiens) (UniProt O15530); experiment: Inhibition of PDK1 (unknown origin) at 10 uM using [33P]-ATP after 20 to 40 mins by scintillation counting method
[33] = system: MCF7; experiment: Anticancer activity against human MCF7 cells; assay type: functional, cell-based
[34] = system: PC-3; experiment: Anticancer activity against human PC3 cells; assay type: functional, cell-based
[35] = target: Dual specificity tyrosine-phosphorylation-regulated kinase 3 (Homo sapiens) (UniProt O43781); experiment: Inhibition of DYRK3 (unknown origin) at 10 uM using [33P]-ATP after 20 to 40 mins by scintillation counting method
[36] = target: Activin receptor type-1-like (Homo sapiens) (UniProt P37023); experiment: Inhibition of ALK1 (unknown origin) at 10 uM using [33P]-ATP after 20 to 40 mins by scintillation counting method
[37] = target: Casein kinase I isoform alpha (Homo sapiens) (UniProt P48729); experiment: Inhibition of CK1alpha1 (unknown origin) at 10 uM using [33P]-ATP after 20 to 40 mins by scintillation counting method
Casein kinase I isoform alpha (Homo sapiens), sequence (P48729 2-337 limits assumed): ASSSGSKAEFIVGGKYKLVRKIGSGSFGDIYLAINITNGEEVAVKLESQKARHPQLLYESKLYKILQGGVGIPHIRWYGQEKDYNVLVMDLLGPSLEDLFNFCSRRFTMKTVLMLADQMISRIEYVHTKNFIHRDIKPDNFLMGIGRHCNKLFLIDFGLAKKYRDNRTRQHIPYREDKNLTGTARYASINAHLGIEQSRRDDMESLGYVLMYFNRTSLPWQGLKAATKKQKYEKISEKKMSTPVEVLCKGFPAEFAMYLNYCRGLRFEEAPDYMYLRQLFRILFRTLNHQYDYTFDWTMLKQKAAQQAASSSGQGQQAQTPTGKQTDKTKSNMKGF

AMP-activated protein kinase (AMPK) alpha-1/beta-1/gamma-1 (Homo sapiens), sequence (P54619 whole entry): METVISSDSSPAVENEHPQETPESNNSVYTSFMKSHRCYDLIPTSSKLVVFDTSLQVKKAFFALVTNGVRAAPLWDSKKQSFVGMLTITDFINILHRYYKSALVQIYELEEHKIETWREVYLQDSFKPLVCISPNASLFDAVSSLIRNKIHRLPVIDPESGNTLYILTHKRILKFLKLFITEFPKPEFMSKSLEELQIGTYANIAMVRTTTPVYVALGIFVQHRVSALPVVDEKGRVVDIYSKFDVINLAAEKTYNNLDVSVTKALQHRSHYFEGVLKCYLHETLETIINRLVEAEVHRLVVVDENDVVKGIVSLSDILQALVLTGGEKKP
AMP-activated protein kinase (AMPK) alpha-1/beta-1/gamma-1 (Homo sapiens), sequence (Q13131 whole entry partner): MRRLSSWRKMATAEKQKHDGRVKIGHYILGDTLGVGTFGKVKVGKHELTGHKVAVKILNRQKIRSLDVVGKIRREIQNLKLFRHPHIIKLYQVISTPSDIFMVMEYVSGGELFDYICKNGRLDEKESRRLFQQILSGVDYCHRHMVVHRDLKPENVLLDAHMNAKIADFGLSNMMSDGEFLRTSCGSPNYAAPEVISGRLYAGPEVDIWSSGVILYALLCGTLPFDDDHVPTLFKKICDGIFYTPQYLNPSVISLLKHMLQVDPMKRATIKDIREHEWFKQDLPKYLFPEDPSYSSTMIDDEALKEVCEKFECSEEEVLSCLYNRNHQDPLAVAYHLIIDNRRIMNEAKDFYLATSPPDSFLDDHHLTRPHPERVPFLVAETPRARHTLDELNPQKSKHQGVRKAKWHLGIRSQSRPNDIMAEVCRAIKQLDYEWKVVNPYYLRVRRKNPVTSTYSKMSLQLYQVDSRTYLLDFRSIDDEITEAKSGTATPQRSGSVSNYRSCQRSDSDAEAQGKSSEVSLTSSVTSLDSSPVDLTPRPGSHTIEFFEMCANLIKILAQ
AMP-activated protein kinase (AMPK) alpha-1/beta-1/gamma-1 (Homo sapiens), sequence (Q9Y478 2-270 partner limits assumed): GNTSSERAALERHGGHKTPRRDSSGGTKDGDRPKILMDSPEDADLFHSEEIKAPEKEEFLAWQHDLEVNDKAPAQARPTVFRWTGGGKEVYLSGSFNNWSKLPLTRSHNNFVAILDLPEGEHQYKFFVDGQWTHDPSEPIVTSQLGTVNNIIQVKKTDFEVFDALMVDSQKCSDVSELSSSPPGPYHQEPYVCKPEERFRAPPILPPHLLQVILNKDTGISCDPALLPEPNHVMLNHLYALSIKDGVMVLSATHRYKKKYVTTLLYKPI
Ephrin type-A receptor 1 (Homo sapiens), sequence (P21709 whole entry): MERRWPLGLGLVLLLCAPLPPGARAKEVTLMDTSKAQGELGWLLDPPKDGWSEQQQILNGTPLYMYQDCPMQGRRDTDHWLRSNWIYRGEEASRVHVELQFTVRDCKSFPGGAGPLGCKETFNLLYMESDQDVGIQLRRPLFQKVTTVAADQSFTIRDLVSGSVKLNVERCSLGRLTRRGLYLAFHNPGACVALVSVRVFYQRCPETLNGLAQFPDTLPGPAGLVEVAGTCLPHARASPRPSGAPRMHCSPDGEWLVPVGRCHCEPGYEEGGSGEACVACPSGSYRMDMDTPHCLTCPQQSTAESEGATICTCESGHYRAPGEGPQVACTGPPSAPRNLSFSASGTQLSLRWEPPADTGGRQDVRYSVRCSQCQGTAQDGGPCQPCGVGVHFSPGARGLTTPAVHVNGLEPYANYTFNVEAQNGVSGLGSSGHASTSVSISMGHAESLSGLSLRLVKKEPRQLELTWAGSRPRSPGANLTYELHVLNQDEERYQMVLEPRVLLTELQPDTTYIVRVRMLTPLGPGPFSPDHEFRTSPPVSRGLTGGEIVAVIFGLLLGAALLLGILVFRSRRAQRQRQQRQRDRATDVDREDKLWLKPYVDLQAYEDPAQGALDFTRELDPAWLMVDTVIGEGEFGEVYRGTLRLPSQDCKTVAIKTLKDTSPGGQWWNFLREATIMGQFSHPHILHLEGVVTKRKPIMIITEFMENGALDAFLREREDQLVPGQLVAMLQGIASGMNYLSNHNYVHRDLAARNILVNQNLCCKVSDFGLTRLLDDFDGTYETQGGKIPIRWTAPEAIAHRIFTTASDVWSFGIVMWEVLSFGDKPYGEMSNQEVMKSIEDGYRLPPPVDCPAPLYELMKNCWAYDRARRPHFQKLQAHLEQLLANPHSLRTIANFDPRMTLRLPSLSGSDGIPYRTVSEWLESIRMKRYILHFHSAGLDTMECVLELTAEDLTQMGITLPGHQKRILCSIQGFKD
Rhodopsin kinase GRK1 (Homo sapiens), sequence (Q15835 whole entry): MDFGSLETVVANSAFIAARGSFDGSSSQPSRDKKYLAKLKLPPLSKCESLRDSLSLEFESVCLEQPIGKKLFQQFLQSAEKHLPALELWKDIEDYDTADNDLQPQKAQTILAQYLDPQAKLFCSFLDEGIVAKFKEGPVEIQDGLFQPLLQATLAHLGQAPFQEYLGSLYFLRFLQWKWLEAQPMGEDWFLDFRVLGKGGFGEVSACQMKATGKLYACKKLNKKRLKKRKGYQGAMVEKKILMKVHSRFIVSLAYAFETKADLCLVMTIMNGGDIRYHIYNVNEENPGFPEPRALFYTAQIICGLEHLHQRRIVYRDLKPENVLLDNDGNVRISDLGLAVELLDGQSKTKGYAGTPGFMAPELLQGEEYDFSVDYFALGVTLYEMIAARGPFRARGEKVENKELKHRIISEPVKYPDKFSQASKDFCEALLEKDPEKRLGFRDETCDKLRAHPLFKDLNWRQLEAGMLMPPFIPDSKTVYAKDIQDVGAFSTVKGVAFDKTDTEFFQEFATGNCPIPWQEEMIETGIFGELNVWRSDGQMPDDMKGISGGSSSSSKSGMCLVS
Vascular endothelial growth factor receptor 1 (Homo sapiens), sequence (P17948 whole entry): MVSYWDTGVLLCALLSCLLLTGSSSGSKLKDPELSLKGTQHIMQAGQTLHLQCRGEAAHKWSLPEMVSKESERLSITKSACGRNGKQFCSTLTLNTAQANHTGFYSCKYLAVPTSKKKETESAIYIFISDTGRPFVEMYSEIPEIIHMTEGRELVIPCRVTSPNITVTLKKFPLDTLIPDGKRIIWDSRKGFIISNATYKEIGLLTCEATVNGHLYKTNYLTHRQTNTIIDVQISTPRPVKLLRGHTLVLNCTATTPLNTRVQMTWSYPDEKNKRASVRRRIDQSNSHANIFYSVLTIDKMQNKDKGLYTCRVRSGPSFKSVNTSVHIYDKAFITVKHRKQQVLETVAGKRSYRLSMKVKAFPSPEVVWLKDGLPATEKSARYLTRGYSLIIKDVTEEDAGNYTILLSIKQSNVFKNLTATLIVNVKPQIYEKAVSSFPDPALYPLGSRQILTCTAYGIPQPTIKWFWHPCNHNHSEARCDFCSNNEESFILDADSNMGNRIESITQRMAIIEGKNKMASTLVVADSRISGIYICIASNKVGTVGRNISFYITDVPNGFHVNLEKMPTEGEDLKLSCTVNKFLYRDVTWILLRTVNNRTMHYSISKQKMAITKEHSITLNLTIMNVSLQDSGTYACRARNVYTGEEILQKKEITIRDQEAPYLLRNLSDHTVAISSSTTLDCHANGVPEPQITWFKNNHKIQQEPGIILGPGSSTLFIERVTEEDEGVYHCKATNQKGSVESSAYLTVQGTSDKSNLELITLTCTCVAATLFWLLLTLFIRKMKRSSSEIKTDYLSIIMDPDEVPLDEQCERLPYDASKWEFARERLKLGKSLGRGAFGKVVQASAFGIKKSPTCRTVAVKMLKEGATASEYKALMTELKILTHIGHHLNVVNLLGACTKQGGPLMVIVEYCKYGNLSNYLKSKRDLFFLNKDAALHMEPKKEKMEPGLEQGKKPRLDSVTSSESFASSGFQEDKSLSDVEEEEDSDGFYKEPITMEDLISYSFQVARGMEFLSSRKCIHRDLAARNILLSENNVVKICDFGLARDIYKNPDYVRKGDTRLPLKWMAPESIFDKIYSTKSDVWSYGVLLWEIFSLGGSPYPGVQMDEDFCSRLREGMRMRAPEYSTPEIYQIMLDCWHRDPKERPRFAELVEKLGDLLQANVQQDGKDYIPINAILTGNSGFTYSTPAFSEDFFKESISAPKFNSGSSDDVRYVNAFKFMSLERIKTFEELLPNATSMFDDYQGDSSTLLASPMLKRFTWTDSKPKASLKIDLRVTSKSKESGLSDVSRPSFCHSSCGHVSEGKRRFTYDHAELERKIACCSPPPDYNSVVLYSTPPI
cGMP-dependent protein kinase 1 (Homo sapiens), sequence (Q13976 whole entry): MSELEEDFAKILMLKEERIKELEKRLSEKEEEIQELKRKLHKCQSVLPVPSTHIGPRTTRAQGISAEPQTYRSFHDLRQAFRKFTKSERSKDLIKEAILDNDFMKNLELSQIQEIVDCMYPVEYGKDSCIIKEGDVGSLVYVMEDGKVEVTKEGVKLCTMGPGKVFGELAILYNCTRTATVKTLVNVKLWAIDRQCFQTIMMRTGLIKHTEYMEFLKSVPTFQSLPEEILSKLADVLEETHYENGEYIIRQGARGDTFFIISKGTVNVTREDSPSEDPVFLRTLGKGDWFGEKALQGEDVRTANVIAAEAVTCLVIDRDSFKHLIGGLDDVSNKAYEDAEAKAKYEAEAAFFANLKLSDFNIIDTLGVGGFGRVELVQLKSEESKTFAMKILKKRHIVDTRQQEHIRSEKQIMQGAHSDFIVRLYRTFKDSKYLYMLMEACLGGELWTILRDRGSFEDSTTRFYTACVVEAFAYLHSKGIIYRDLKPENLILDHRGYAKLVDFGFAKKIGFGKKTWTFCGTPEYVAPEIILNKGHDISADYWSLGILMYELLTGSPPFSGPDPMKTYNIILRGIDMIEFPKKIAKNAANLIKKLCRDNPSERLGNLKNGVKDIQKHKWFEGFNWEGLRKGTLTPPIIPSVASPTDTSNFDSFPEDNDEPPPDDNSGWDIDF

Compound: N#Cc1c(N=Cc2ccc3ccccc3c2)c(C(=O)Nc2ccccc2)n2c1CCC2
IC50 [1]: 5.77 µM | IC50 [2]: 7.11 µM | Activity [16]: Active | IC50 [3]: 10.2 µM | IC50 [4]: 7.98 µM

Compound: N#Cc1c(/N=C/c2ccc([N+](=O)[O-])cc2)c(C(=O)Nc2cc(Cl)cc(Cl)c2)n2c1CCC2
IC50 [1]: 7.9 µM | IC50 [33]: 7.9 µM | IC50 [2]: 16.2 µM | IC50 [34]: 8.54 µM | IC50 [3]: 14 µM

Compound: Cc1ccc(NC(=O)c2ccc(CN3CCN(C)CC3)cc2)cc1Nc1nccc(-c2cccnc2)n1
inhibition [5]: -3% | inhibition [35]: 10% | inhibition [36]: -14% | inhibition [11]: -4% | inhibition [37]: 0% | inhibition [13]: -49% | inhibition [14]: -5% | inhibition [15]: -22% | inhibition [24]: -2% | inhibition [25]: -18% | inhibition [27]: 10% | inhibition [30]: 3% | inhibition [31]: 1% | inhibition [32]: -34%

Compound: COc1cccc2c1C(=O)c1c(O)c3c(c(O)c1C2=O)C[C@@](O)(C(=O)CO)C[C@@H]3O[C@H]1C[C@H](N)[C@H](O)[C@H](C)O1 [DOXORUBICIN]
IC50 [1]: 2.3 µM | IC50 [3]: 2.4 µM

Second part, led by results:

IC50 [1]: 8.35 µM | IC50 [2]: 9.75 µM | IC50 [4]: 6.54 µM
Compound: N#Cc1c(N=Cc2ccco2)c(C(=O)Nc2ccccc2)n2c1CCC2
IC50 [3]: 12.8 µM

IC50 [1]: 7.76 µM | inhibition [5]: -16% | inhibition [7]: -47% | IC50 [2]: 3.24 µM | inhibition [11]: -4% | inhibition [13]: -43% | inhibition [14]: -19% | inhibition [15]: -37% | inhibition [21]: 8% | inhibition [24]: 7% | inhibition [25]: -11% | inhibition [27]: -10% | IC50 [4]: 12 µM | inhibition [30]: -16% | inhibition [31]: -5% | inhibition [32]: -27%
Compound: Cc1ccc(NC(=O)c2c(N=Cc3ccc4ccccc4c3)c(C#N)c3n2CCC3)cc1
Activity [6]: 16.3% | Activity [8]: 24.2% | Activity [9]: 62.1% | Activity [10]: 8.5% | Activity [12]: 0.8% | Activity [16]: Active | Activity [17]: 12.9% | Activity [18]: 66.9% | IC50 [3]: 8.69 µM | Activity [19]: Active | Activity [20]: 0.8% | Activity [22]: 72.2% | Activity [23]: 10.7% | Activity [26]: 1.1% | Activity [28]: 23.5% | Activity [29]: Active

IC50 [1]: 22.5 µM | IC50 [2]: 23 µM | IC50 [4]: 5.78 µM
Compound: N#Cc1c(N=Cc2cccnc2)c(C(=O)Nc2ccc(Cl)cc2)n2c1CCC2
IC50 [3]: 31.2 µM

IC50 [1]: 18.3 µM | IC50 [2]: 20.5 µM | IC50 [4]: 9.54 µM
Compound: Cc1ccc(NC(=O)c2c(N=Cc3cccnc3)c(C#N)c3n2CCC3)cc1
IC50 [3]: 34.8 µM
